Calls of active or inactive are those of the source. No cut-off for these calls is given here.
Experiments:
Rattus norvegicus [1] = experiment: Percentage of fall in systolic blood pressure (SBP) at the following hours after dosing at 75 mg/kg (po) at 24 hr in spontaneously hypertensive rats(SHR); format: functional, Artery
In short: (§1)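 Male spontaneously hypertensive rats (Wistar-Kyoto strain), unanesthetized, dosed orally; systolic pressure measured by indirect tail cuff. Before each reading, rats warmed at 35-37 °C for 15-20 min to dilate the caudal artery. Five rats per treatment group; result is percentage fall in systolic pressure versus untreated control. Significance tested against control.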

Rattus norvegicus [2] = experiment: Percentage of fall in systolic blood pressure (SBP) at the following hours after dosing at 75 mg/kg (po) at 7.5 hr in spontaneously hypertensive rats(SHR); format: functional, Artery; in short: as §1
Rattus norvegicus [3] = experiment: […] systolic blood pressure (SBP) for compound-treated group relative to the value for untreated control at 75 mg/kg dose (po) in spontaneously hypertensive rats(SHR); format: functional, Artery; in short: as §1
Rattus norvegicus [4] = experiment: Percentage of fall in systolic blood pressure (SBP) at the following hours after dosing at 75 mg/kg (po) at 2 hr in spontaneously hypertensive rats(SHR); format: functional, Artery; in short: as §1
Rattus norvegicus [5] = experiment: Evaluated for the percentage inhibition of the depressor response of isoproterenol (0.25 mg/kg, iv) in spontaneously hypertensive rats at 150 mg/kg peroral dose; NI means no inhibition at 10 mg/kg, iv
Rattus norvegicus [6] = experiment: Percentage of fall in systolic blood pressure (SBP) at the following hours after dosing at 75 mg/kg (po) at 5 hr in spontaneously hypertensive rats(SHR); format: functional, Artery; in short: as §1
Rattus norvegicus [7] = experiment: Percentage of fall in systolic blood pressure (SBP) at the following hours after dosing at 75 mg/kg (po) at 7.5 hr in spontaneously hypertensive rats(SHR); NS means not significant; format: functional, organism-based; design: dose 75 mg/kg; conditions: Artery; in short: as §1
Rattus norvegicus [8] = experiment: Percentage of fall in systolic blood pressure (SBP) at the following hours after dosing at 75 mg/kg (po) at 5 hr in spontaneously hypertensive rats(SHR); NS means not significant; format: functional, organism-based; design: dose 75 mg/kg; conditions: Artery; in short: as §1
Rattus norvegicus [9] = organism: Rattus norvegicus; experiment: animal or person; conditions: iv, read-out: Inhibition
Rattus norvegicus [10] = experiment: Percentage of fall in systolic blood pressure (SBP) at the following hours after dosing at 75 mg/kg (po) at 2 hr in spontaneously hypertensive rats(SHR); NS means not significant; format: functional, organism-based; design: dose 75 mg/kg; conditions: Artery; in short: as §1
Rattus norvegicus [11] = experiment: Percentage of fall in systolic blood pressure (SBP) at the following hours after dosing at 75 mg/kg (po) at 24 hr in spontaneously hypertensive rats(SHR); NS means not significant; format: functional, organism-based; design: dose 75 mg/kg; conditions: Artery; in short: as §1
Rattus norvegicus [12] = experiment: Evaluated for the percentage inhibition of the depressor response of isoproterenol (0.25 mg/kg, iv) in spontaneously hypertensive rats at 150 mg/kg peroral dose;NI means no inhibition at 10 mg/kg, iv
Rattus norvegicus [13] = experiment: Percentage of fall in systolic blood pressure (SBP) at the following hours after dosing at 75 mg/kg (po) at 7.5 hr in spontaneously hypertensive rats(SHR) NS means not significant; format: functional, organism-based; design: dose 75 mg/kg; conditions: Artery; in short: as §1
Adrenergic receptor beta = Adrenergic receptor beta (Rattus norvegicus, UniProt P18090+P10608+P26255); experiment: Evaluated for beta-receptor affinity, determined in rat brain membrane fraction with [3H]- dihydroalprenolol; format: cell membranes
In short: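 Rat brain with cerebellum removed, homogenized in ice-cold 50 mM Tris-HCl pH 8.0 and spun at 50000g for 15 min, pellet washed once more the same way. Binding used 0.4-0.6 mg protein, 1 nM [3H]dihydroalprenolol, 50 mM Tris pH 8.0, and 5-10 competitor concentrations. IC50 read visually from a semilog plot; Ki from Cheng-Prusoff with KD approximately 1 nM.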

Rattus norvegicus [14] = experiment: Percentage of fall in systolic blood pressure (SBP) at the following hours after dosing at 8 mg/kg (po) at 24 hr in spontaneously hypertensive rats(SHR); format: functional, Artery; in short: as §1
Rattus norvegicus [15] = experiment: Percentage of fall in systolic blood pressure (SBP) at the following hours after dosing at 17 mg/kg (po) at 5 hr in spontaneously hypertensive rats(SHR); format: functional, Artery; in short: as §1
Rattus norvegicus [16] = experiment: […] systolic blood pressure (SBP) for compound-treated group relative to the value for untreated control at 8 mg/kg dose (po) in spontaneously hypertensive rats(SHR); format: functional, Artery; in short: as §1
Rattus norvegicus [17] = experiment: Percentage of fall in systolic blood pressure (SBP) at the following hours after dosing at 8 mg/kg (po) at 7.5 hr in spontaneously hypertensive rats(SHR); format: functional, Artery; in short: as §1
Rattus norvegicus [18] = experiment: […] systolic blood pressure (SBP) for compound-treated group relative to the value for untreated control at 17 mg/kg dose (po) in spontaneously hypertensive rats(SHR); format: functional, Artery; in short: as §1
Rattus norvegicus [19] = experiment: Percentage of fall in systolic blood pressure (SBP) at the following hours after dosing at 17 mg/kg (po) at 24 hr in spontaneously hypertensive rats(SHR); format: functional, Artery; in short: as §1
Rattus norvegicus [20] = experiment: Percentage of fall in systolic blood pressure (SBP) at the following hours after dosing at 8 mg/kg (po) at 5 hr in spontaneously hypertensive rats(SHR); format: functional, Artery; in short: as §1
Rattus norvegicus [21] = experiment: Percentage of fall in systolic blood pressure (SBP) at the following hours after dosing at 8 mg/kg (po) at 2 hr in spontaneously hypertensive rats(SHR); NS means not significant; format: functional, organism-based; design: dose 8 mg/kg; conditions: Artery; in short: as §1
Rattus norvegicus [22] = experiment: Percentage of fall in systolic blood pressure (SBP) at the following hours after dosing at 17 mg/kg (po) at 7.5 hr in spontaneously hypertensive rats(SHR); format: functional, Artery; in short: as §1
Rattus norvegicus [23] = experiment: Evaluated for the percentage inhibition of the depressor response of isoproterenol (0.25 mg/kg, iv) in spontaneously hypertensive rats at 150 mg/kg peroral dose
Rattus norvegicus [24] = experiment: Percentage of fall in systolic blood pressure (SBP) at the following hours after dosing at 17 mg/kg (po) at 2 hr in spontaneously hypertensive rats(SHR); NS mmeans not significant; format: functional, organism-based; design: dose 17 mg/kg; conditions: Artery; in short: as §1

Structure (SMILES)	Decrease in SBP (Rattus norvegicus [1]) [%]	Decrease in SBP (Rattus norvegicus [2]) [%]	SBP (Rattus norvegicus [3]) [mmHg]	Decrease in SBP (Rattus norvegicus [4]) [%]	Decrease in SBP (Rattus norvegicus [6]) [%]	Decrease in SBP (Rattus norvegicus [8])	Decrease in SBP (Rattus norvegicus [10])	Decrease in SBP (Rattus norvegicus [11])	Ki (Adrenergic receptor beta) [M]	also measured
CCCN(C)CC(O)COc1ccc2c(=O)c(-c3ccccc3)c(-c3ccccc3)oc2c1.O=C(O)/C=C\C(=O)O (stereo unspecified)	18	10	199	7	9					inhibition (Rattus norvegicus [5]): inactive
CC(C)NCC(O)COc1cccc2ccccc12 (stereo unspecified) [PROPRANOLOL]			212			inactive	inactive	inactive		Decrease in SBP (Rattus norvegicus [7]): inactive; inhibition in vivo at 10 mg/kg (Rattus norvegicus [9]): 100%
Cl.O=c1c(-c2ccccc2)c(-c2ccccc2)oc2cc(OCC(O)CNC3CCCC3)ccc12 (stereo unspecified)	18	23	200	10	23					inhibition (Rattus norvegicus [12]): inactive
O=c1c(-c2ccccc2)c(-c2ccccc2)oc2cc(OCC(O)CNC3CCCCC3)ccc12 (stereo unspecified)	16	13	216		10		inactive			
CC(C)(C)NCC(O)COc1ccc2c(=O)c(-c3ccccc3)c(-c3ccccc3)oc2c1.Cl (stereo unspecified)			196			inactive	inactive	inactive	> 0.00005	Decrease in SBP (Rattus norvegicus [13]): inactive
CCCNCC(O)COc1ccc2c(=O)c(-c3ccccc3)c(-c3ccccc3)oc2c1 (stereo unspecified)									> 0.00005	Decrease in SBP (Rattus norvegicus [14]): 10%; Decrease in SBP (Rattus norvegicus [15]): 11%; SBP (Rattus norvegicus [16]): 191 mmHg; Decrease in SBP (Rattus norvegicus [17]): 16%; SBP (Rattus norvegicus [18]): 198 mmHg; Decrease in SBP (Rattus norvegicus [19]): 14%; Decrease in SBP (Rattus norvegicus [20]): 12%; Decrease in SBP (Rattus norvegicus [21]): inactive; Decrease in SBP (Rattus norvegicus [22]): 20%; inhibition (Rattus norvegicus [23]): inactive; Decrease in SBP (Rattus norvegicus [24]): inactive

From ChEMBL document CHEMBL1123732, “Flavones. 1. Synthesis and antihypertensive activity of (3-phenylflavonoxy)propanolamines without beta-adrenoceptor antagonism” (J Med Chem, 1987)
